One experiment deals with T. brucei (STIB795). Briefly: In vivo antitrypanosomal activity, T. b. brucei STIB795-Luc mouse model. The conditions noted are these: 4 consecutive days. On the set-up: species or system mice. In short, it runs like this:
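Groups of four female NMRI mice were infected ip with 1 × 10⁴ bloodstream-form T. b. brucei STIB795-Luc. Test compound was given ip in water plus 10% DMSO from 3 days post-infection, with an untreated control group. Parasitemia was tracked by live imaging, and moribund mice were euthanized.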

Experiment [1] has as its target T. brucei cathepsin L (rhodesain) (Trypanosoma brucei rhodesiense, UniProt Q95PM0). Briefly: Rhodesain inhibition assay. The experiment is classed as biochemical. To be noted: 1 hour pre-incubation. In short, it runs like this: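 Rhodesain was expressed in Pichia pastoris and used at 0.8 nM final in 50 mM sodium acetate pH 5.5 with 2 mM DTT and 0.01% Triton X-100. It was pre-incubated 1 h with test compound (20 μM final), then Z-Phe-Arg-AMC (10 μM) was added. Cleavage rate (RFU/sec) was read at 25 °C, λex 355/λem 460 nm. E-64 (10 μM) served as positive control.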

The target of the next experiment is human cathepsin L (Homo sapiens, UniProt P07711). Briefly: Human cathepsin L inhibition. The experiment is classed as biochemical. To be noted: from 0.1 μM to 125 μM; 1 hour pre-incubation. In short, it runs like this: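 Human liver-derived cathepsin L (0.58 nM) in 400 mM sodium acetate pH 5.5 with 8 mM DTT, 4 mM EDTA and 0.01% Triton X-100. Pre-incubated 1 h with test compound, then Z-Phe-Arg-AMC (20 μM, concentration as added) in sodium acetate buffer. Substrate cleavage was followed as fluorescence rate (RFU/sec) at 25 °C, λex 355/λem 460 nm.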
Chain of human cathepsin L (P07711 114-333): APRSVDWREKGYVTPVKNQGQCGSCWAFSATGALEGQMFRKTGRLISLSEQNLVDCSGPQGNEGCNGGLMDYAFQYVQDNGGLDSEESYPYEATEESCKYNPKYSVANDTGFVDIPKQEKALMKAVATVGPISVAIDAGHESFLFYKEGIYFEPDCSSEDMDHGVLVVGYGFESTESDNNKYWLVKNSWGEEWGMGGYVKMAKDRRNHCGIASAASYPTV

With `O=C(Cc1ccc(OC/C=C/S(=O)(=O)c2ccccc2)cc1)Nc1cccc2cccnc12` [Compound 9], the “parasites in infected mice 24 hours posttreatment” value with T. brucei (STIB795) (50 mg/kg/day intraperitoneally) and with T. brucei (STIB795) (100 mg/kg/day intraperitoneally) was “positive for parasites” in each case.
Take `O=C(N[C@H](/C=C/S(=O)(=O)c1ccccc1)CCc1ccccc1)c1cccc2cccnc12` [Compound 27]: the “inhibition of rhodesain at 20 μM” value in experiment [1] is on record as “completely inactivate”. Besides, the “inhibitory activity against human cathepsin L” value at human cathepsin L was “inactive”.
